Reference: ChEMBL document CHEMBL4396900, “Extending Cross Metathesis To Identify Selective HDAC Inhibitors: Synthesis, Biological Activities, and Modeling” (ACS Med Chem Lett, 2019)
One block for each molecule: values may come before it. Active and inactive are the calls of the source. The rule behind the calls is not given here.

Legend:
[1] = target: Histone deacetylase 11 (Homo sapiens, UniProt Q96DB2); test: Inhibition of human recombinant HDAC11 using fluorogenic HDAC substrate class 2a measured after 30 mins by fluorimetry assay
[2] = target: T1, Protein deacetylase HDAC6 (Homo sapiens) (UniProt Q9UBN7); test: Inhibition of HDAC6 in human A549 cells assessed as increase in histone H3 acetylation at 20 uM measured after 6 to 20 hrs by Western blot analysis; assay type: cell-based
T1 sequence (whole entry): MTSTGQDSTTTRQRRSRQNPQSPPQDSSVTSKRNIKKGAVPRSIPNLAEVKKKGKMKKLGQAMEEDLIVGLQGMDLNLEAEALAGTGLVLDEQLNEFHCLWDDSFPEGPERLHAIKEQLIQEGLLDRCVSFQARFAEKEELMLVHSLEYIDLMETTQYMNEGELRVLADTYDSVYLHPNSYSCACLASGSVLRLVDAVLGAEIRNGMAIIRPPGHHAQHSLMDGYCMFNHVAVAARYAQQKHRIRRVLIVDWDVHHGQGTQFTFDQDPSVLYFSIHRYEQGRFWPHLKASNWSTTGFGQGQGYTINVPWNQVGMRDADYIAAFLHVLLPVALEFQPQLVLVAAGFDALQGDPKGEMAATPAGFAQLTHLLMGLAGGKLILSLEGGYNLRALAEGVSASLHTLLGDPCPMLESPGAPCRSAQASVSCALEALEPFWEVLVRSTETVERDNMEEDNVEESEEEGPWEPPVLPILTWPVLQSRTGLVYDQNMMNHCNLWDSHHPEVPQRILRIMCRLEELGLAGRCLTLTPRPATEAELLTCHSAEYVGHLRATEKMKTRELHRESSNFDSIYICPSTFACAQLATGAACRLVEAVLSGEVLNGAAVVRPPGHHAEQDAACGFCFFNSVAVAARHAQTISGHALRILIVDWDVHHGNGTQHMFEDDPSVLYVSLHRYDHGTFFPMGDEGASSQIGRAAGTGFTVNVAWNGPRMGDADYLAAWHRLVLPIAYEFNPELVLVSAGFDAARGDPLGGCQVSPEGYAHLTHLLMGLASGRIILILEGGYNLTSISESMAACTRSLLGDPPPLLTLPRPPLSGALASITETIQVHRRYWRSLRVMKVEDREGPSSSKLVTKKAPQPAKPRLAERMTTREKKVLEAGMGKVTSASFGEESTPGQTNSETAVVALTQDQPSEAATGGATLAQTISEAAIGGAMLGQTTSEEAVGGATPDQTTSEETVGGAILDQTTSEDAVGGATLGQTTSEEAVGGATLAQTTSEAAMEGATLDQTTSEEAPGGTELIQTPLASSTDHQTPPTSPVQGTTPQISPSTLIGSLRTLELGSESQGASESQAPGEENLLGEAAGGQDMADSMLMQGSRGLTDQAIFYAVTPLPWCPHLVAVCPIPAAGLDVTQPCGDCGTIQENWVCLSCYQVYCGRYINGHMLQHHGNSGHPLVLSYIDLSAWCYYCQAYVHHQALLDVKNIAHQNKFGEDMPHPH
In short: (§1)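 Meso 163 mesothelioma and A549 lung adenocarcinoma cells exposed to agent for 6 or 20 h; histone H3 and alpha-tubulin acetylation analysed by western blot with molecular-weight markers.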

[3] = target: Histone deacetylase 9 (Homo sapiens, UniProt Q9UKV0); test: Inhibition of human recombinant HDAC9 using fluorogenic HDAC substrate class 2a measured after 30 mins by fluorimetry assay
Chain of Histone deacetylase 9 (Q9UKV0 whole entry): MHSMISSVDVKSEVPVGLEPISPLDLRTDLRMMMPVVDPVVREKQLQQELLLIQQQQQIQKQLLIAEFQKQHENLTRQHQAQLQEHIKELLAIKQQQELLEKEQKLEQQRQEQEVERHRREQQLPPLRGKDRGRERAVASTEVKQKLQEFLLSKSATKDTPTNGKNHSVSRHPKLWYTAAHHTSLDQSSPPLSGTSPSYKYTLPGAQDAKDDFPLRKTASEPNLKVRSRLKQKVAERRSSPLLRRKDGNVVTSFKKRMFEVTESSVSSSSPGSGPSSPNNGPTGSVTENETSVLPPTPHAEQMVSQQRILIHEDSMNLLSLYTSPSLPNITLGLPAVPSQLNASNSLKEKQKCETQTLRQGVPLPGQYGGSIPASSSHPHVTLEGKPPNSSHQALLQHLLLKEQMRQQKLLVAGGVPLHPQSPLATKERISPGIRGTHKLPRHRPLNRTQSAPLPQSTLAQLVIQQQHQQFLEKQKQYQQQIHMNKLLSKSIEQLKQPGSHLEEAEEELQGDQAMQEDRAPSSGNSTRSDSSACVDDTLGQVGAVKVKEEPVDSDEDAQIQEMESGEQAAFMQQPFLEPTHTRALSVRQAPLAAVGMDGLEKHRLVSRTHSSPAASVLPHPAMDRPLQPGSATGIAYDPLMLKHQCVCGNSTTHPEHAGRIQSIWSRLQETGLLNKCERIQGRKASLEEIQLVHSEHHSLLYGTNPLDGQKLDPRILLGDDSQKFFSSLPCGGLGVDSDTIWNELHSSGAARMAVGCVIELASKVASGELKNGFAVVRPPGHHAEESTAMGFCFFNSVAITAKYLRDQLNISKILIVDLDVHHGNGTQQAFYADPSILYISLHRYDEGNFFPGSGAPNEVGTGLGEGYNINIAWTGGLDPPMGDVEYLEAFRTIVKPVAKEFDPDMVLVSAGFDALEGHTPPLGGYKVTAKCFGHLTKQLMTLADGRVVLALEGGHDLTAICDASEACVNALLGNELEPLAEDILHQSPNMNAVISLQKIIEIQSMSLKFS

[4] = cells; assay type: functional, cell-based; details: Homo sapiens, 72 h
[5] = species on record: Homo sapiens; test: Selectivity ratio of IC50 for human recombinant HDAC3 to IC50 for human recombinant HDAC6
[6] = target: NAD-dependent protein deacetylase sirtuin-1 (Homo sapiens) (UniProt Q96EB6); test: Inhibition of human recombinant sirtuin 1 at 10 uM using fluorogenic HDAC substrate measured after 20 mins by fluorimetry assay relative to control
[7] = target: T2, Histone deacetylase 5 (Homo sapiens, UniProt Q9UQL6); test: Inhibition of human recombinant HDAC5 at 10 uM using fluorogenic HDAC substrate class 2a measured after 30 mins by fluorimetry assay relative to control
T2 sequence (Q9UQL6 whole entry): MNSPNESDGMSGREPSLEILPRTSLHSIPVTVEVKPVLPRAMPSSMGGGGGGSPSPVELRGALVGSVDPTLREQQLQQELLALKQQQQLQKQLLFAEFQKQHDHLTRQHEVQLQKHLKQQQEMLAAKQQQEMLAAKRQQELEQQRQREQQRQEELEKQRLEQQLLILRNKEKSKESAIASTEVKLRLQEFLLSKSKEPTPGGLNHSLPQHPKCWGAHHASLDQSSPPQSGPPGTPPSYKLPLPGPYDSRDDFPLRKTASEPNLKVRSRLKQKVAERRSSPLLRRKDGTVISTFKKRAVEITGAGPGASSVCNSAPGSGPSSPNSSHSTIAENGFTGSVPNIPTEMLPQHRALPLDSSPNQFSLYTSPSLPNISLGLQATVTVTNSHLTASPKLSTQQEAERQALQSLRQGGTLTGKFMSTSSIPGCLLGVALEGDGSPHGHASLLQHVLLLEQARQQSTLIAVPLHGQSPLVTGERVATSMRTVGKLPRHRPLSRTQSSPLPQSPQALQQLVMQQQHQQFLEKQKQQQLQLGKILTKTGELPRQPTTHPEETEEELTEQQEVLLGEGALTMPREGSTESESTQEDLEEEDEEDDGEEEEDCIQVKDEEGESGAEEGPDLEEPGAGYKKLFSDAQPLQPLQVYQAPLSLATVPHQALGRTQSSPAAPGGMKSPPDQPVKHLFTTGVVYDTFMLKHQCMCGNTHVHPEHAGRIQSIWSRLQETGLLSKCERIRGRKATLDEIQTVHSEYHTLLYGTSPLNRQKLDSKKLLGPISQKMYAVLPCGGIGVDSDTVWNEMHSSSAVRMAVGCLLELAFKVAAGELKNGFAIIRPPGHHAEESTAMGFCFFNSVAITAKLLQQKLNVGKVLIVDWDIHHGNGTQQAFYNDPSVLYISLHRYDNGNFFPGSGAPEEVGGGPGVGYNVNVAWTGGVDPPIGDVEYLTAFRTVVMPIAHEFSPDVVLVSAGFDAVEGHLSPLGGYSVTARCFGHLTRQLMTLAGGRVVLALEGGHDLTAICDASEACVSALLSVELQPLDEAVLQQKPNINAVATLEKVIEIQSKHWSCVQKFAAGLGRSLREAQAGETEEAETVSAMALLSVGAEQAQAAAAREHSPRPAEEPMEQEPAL

[8] = target: T1, Protein deacetylase HDAC6 (Homo sapiens); test: Inhibition of HDAC6 in human A549 cells assessed as increase in alpha tubulin acetylation at 20 uM measured after 6 to 20 hrs by Western blot analysis; assay type: cell-based; in short: as §1
[9] = cells; assay type: functional, cell-based; details: Homo sapiens, 72 h; remark: listed apart in the source
[10] = target: Histone deacetylase 8 (Homo sapiens, UniProt Q9BY41); test: Inhibition of human recombinant HDAC8 using fluorogenic HDAC substrate measured after 60 mins by fluorimetry assay
Chain of Histone deacetylase 8 (Q9BY41 whole entry): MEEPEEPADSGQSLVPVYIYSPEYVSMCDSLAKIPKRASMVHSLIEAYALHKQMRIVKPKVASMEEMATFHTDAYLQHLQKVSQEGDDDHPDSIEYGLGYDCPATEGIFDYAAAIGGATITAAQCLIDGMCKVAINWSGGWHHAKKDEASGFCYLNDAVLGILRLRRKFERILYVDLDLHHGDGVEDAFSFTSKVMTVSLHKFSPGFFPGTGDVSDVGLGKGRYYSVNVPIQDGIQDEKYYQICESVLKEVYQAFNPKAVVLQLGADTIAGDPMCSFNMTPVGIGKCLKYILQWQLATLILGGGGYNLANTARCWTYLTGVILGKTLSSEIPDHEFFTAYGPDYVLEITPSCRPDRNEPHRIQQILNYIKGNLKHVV

[11] = target: T3, Histone deacetylase 1 (Homo sapiens, UniProt Q13547); test: Inhibition of human recombinant HDAC1 using fluorogenic HDAC substrate measured after 15 mins by fluorimetry assay
T3 sequence (Q13547 whole entry): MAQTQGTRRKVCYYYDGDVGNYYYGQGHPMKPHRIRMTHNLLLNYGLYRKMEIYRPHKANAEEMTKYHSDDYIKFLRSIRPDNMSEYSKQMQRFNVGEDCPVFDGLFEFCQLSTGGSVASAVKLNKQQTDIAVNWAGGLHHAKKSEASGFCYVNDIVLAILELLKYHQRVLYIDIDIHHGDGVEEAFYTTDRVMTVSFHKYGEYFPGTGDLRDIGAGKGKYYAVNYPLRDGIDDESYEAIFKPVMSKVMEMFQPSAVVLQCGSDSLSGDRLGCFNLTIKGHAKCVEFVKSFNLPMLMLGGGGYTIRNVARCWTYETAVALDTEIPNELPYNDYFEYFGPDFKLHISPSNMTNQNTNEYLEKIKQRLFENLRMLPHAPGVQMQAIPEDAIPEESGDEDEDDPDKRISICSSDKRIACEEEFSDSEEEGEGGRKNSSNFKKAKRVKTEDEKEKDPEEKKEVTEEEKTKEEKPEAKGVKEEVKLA

[12] = target: T3, Histone deacetylase 1; test: Inhibition of human recombinant HDAC1 at 10 uM using fluorogenic HDAC substrate measured after 15 mins by fluorimetry assay relative to control
[13] = species on record: Homo sapiens; test: Selectivity ratio of IC50 for human recombinant HDAC2 to IC50 for human recombinant HDAC6
[14] = target: Histone deacetylase; assay type: cell-based, Homo sapiens
[15] = species on record: Homo sapiens; test: Selectivity ratio of IC50 for human recombinant HDAC8 to IC50 for human recombinant HDAC6
[16] = target: Polyamine deacetylase HDAC10 (Homo sapiens, UniProt Q969S8); test: Inhibition of human recombinant HDAC10 using fluorogenic HDAC substrate measured after 45 mins by fluorimetry assay
[17] = target: T4, Histone deacetylase 4 (Homo sapiens, UniProt P56524); test: Inhibition of human recombinant HDAC4 at 10 uM using fluorogenic HDAC substrate class 2a measured after 30 mins by fluorimetry assay relative to control
T4 sequence (P56524 whole entry): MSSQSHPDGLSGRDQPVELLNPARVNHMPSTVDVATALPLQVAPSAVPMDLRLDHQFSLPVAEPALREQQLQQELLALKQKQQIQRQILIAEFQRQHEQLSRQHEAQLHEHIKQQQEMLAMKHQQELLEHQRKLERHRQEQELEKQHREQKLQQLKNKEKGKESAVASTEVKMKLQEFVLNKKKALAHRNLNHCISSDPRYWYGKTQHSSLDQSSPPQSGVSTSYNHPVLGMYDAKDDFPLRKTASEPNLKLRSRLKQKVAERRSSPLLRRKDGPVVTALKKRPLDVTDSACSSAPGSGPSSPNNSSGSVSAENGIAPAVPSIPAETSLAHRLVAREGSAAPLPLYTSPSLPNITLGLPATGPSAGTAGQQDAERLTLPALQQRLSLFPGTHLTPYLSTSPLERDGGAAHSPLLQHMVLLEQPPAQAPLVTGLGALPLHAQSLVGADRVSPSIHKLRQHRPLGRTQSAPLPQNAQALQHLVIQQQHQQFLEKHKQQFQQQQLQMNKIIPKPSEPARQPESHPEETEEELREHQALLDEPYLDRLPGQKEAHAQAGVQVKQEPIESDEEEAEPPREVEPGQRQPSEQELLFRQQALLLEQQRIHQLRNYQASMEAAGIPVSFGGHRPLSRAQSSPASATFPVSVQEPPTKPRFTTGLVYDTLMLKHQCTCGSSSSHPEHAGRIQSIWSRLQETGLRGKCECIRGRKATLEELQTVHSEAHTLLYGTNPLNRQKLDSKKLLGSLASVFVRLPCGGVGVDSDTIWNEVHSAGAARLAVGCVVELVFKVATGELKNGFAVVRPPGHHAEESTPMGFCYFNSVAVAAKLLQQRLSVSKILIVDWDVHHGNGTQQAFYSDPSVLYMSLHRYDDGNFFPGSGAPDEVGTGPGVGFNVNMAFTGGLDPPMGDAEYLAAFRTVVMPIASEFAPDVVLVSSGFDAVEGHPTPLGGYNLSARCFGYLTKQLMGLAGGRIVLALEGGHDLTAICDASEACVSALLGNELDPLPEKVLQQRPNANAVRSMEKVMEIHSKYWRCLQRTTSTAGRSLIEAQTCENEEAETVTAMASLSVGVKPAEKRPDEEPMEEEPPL

[18] = species on record: Homo sapiens; test: Selectivity ratio of IC50 for human recombinant HDAC11 to IC50 for human recombinant HDAC6
[19] = target: Protein deacetylase HDAC6 (Homo sapiens, UniProt Q9UBN7); test: Inhibition of human recombinant HDAC6 using fluorogenic HDAC substrate measured after 30 mins by fluorimetry assay
[20] = target: T1, Protein deacetylase HDAC6 (Homo sapiens); test: Inhibition of HDAC6 in human Meso163 cells assessed as upregulation of E-cadherin mRNA expression at 20 uM after 24 hrs by RT-Sybr green PCR analysis; assay type: cell-based
In short: (§2)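 Meso 163 and A549 cells treated for 24 h; E-cadherin, Sema-3F and p21 mRNA quantified by real-time PCR; means ± S.E.M. of four independent experiments.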

[21] = target: T1, Protein deacetylase HDAC6 (Homo sapiens); test: Inhibition of HDAC6 in human Meso163 cells assessed as upregulation of semaphorin 3F mRNA expression at 20 uM after 24 hrs by RT-Sybr green PCR analysis; assay type: cell-based; in short: as §2
[22] = target: Histone deacetylase 8 (Homo sapiens) (UniProt Q9BY41); test: Inhibition of human recombinant HDAC8 at 10 uM using fluorogenic HDAC substrate measured after 60 mins by fluorimetry assay relative to control
Chain of Histone deacetylase 8 (Homo sapiens) (Q9BY41 whole entry): as the sequence (Q9BY41 whole entry) above

[23] = target: T2, Histone deacetylase 5; test: Inhibition of human recombinant HDAC5 using fluorogenic HDAC substrate class 2a measured after 30 mins by fluorimetry assay
[24] = test system: A549; test: cells; assay type: functional, cell-based; details: Homo sapiens, A549, 72 h
[25] = target: T1, Protein deacetylase HDAC6 (Homo sapiens); test: Inhibition of HDAC6 in human A549 cells assessed as upregulation of semaphorin 3F mRNA expression at 20 uM after 24 hrs by RT-Sybr green PCR analysis; assay type: cell-based; in short: as §2
[26] = target: T1, Protein deacetylase HDAC6 (Homo sapiens); test: Inhibition of HDAC6 in human A549 cells assessed as upregulation of p21 mRNA expression at 20 uM after 24 hrs by RT-Sybr green PCR analysis; assay type: cell-based; in short: as §2
[27] = species on record: Homo sapiens; test: Selectivity ratio of IC50 for human recombinant HDAC10 to IC50 for human recombinant HDAC6
[28] = target: T5, Histone deacetylase 2 (Homo sapiens, UniProt Q92769); test: Inhibition of human recombinant HDAC2 at 10 uM using fluorogenic HDAC substrate measured after 15 mins by fluorimetry assay relative to control
T5 sequence (Q92769 whole entry): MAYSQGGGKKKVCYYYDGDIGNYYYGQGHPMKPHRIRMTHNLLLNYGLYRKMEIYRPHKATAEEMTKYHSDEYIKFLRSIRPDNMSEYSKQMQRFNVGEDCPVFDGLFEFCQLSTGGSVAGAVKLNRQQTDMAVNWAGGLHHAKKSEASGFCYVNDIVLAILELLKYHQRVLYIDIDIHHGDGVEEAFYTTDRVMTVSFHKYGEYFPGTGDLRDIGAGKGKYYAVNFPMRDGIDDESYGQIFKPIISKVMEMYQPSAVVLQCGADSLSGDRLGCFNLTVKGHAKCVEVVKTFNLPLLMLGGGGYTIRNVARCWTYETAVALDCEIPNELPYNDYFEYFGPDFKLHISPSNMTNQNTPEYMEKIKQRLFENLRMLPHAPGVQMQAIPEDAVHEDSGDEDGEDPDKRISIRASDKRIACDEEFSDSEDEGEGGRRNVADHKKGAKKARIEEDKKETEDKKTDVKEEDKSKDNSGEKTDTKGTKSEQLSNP

[29] = target: Polyamine deacetylase HDAC10 (Homo sapiens) (UniProt Q969S8); test: Inhibition of human recombinant HDAC10 at 10 uM using fluorogenic HDAC substrate measured after 45 mins by fluorimetry assay relative to control
[30] = target: T1, Protein deacetylase HDAC6 (Homo sapiens); test: Inhibition of HDAC6 in human Meso163 cells assessed as upregulation of p21 mRNA expression at 20 uM after 24 hrs by RT-Sybr green PCR analysis; assay type: cell-based; in short: as §2
[31] = target: T1, Protein deacetylase HDAC6 (Homo sapiens); test: Inhibition of human recombinant HDAC6 at 10 uM using fluorogenic HDAC substrate measured after 30 mins by fluorimetry assay relative to control
[32] = target: Histone deacetylase 11 (Homo sapiens) (UniProt Q96DB2); test: Inhibition of human recombinant HDAC11 at 10 uM using fluorogenic HDAC substrate class 2a measured after 30 mins by fluorimetry assay relative to control
[33] = target: T1, Protein deacetylase HDAC6 (Homo sapiens); test: Inhibition of HDAC6 in human Meso163 cells assessed as increase in alpha tubulin acetylation at 20 uM measured after 6 to 20 hrs by Western blot analysis; assay type: cell-based; in short: as §1
[34] = target: Histone deacetylase 7 (Homo sapiens, UniProt Q8WUI4); test: Inhibition of human recombinant HDAC7 using fluorogenic HDAC substrate class 2a measured after 45 mins by fluorimetry assay
[35] = species on record: Homo sapiens; test: Selectivity ratio of IC50 for human recombinant HDAC1 to IC50 for human recombinant HDAC6
[36] = target: T5, Histone deacetylase 2; test: Inhibition of human recombinant HDAC2 using fluorogenic HDAC substrate measured after 15 mins by fluorimetry assay
[37] = target: NAD-dependent protein deacetylase sirtuin-3, mitochondrial (Homo sapiens) (UniProt Q9NTG7); test: Inhibition of human recombinant sirtuin 3 at 10 uM using fluoro-lysine sirtuin 2 deacetylase substrate measured after 45 mins by fluorimetry assay relative to control
[38] = cells; assay type: functional, cell-based; details: Homo sapiens, 72 h; remark: listed apart in the source
[39] = target: T6, Histone deacetylase 3 (Homo sapiens, UniProt O15379)
T6 sequence (O15379 whole entry): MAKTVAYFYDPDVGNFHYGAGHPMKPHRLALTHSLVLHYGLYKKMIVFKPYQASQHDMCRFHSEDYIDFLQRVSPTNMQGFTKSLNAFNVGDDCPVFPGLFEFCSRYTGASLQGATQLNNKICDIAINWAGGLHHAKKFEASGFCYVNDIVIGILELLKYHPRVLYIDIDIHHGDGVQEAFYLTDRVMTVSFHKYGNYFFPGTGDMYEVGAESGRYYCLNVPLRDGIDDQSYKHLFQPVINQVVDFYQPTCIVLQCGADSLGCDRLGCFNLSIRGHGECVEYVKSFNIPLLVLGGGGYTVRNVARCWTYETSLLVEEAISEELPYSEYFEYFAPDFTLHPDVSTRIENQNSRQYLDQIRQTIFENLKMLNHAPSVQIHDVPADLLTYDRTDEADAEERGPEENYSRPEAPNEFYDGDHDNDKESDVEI

[40] = target: T1, Protein deacetylase HDAC6 (Homo sapiens); test: Inhibition of HDAC6 in human A549 cells assessed as upregulation of E-cadherin mRNA expression at 20 uM after 24 hrs by RT-Sybr green PCR analysis; assay type: cell-based; in short: as §2
[41] = target: T1, Protein deacetylase HDAC6 (Homo sapiens); test: Inhibition of HDAC6 in human Meso163 cells assessed as increase in histone H3 acetylation at 20 uM measured after 6 to 20 hrs by Western blot analysis; assay type: cell-based; in short: as §1
[42] = target: T6, Histone deacetylase 3; test: Inhibition of human recombinant HDAC3 at 10 uM using fluorogenic HDAC substrate measured after 10 mins by fluorimetry assay relative to control
[43] = target: T4, Histone deacetylase 4; test: Inhibition of human recombinant HDAC4 using fluorogenic HDAC substrate class 2a measured after 30 mins by fluorimetry assay
[44] = target: NAD-dependent protein deacetylase sirtuin-2 (Homo sapiens, UniProt Q8IXJ6); test: Inhibition of human recombinant sirtuin 2 using fluoro-lysine sirtuin 2 deacetylase substrate measured after 60 mins by fluorimetry assay

IC50 [1]: 6.6 µM
Activity [2]: Active
IC50 [3]: Not Active
IC50 [4]: 15.7 µM
Ratio IC50 [5]: 10
inhibition [6]: -2.6%
inhibition [7]: 2.8%
Activity [8]: Active
IC50 [9]: 15.6 µM
IC50 [10]: 1.6 µM
IC50 [11]: 3.5 µM
inhibition [12]: 84.7%
Ratio IC50 [13]: 17 to 37
EC50 [14]: 7.84 µM
Ratio IC50 [15]: 17 to 37
IC50 [16]: 1.6 µM
inhibition [17]: -4.8%
Ratio IC50 [18]: 17 to 37
IC50 [19]: 0.095 µM
Activity [20]: Active
Activity [21]: Active
inhibition [22]: 93.1%
IC50 [23]: Not Active
IC50 [24]: 62.4 µM
Activity [25]: Active
Activity [26]: Active
Ratio IC50 [27]: 17 to 37
inhibition [28]: 67.1%
inhibition [29]: 82.3%
Activity [30]: Active
inhibition [31]: 104%
inhibition [32]: 57.2%
Activity [33]: Active
IC50 [34]: Not Active
Ratio IC50 [35]: 17 to 37
IC50 [36]: 3.4 µM
inhibition [37]: -8.2%
IC50 [38]: 15.9 µM
IC50 [39]: 1 µM
Activity [40]: Active
Activity [41]: Active
inhibition [42]: 87.9%
IC50 [43]: Not Active
SMILES: COC(=O)c1ccc2ccccc2c1OCCCCCCCC(=O)NO

IC50 [4]: 3.9 µM
IC50 [9]: 7.83 µM
IC50 [24]: 16 µM
IC50 [38]: 15.8 µM
SMILES: CC(=O)Nc1ccc(C(=O)Nc2ccccc2N)cc1 [TACEDINALINE]

IC50 [44]: 17 µM
SMILES: Cc1ccc(C(=O)Nc2ccc(S(=O)(=O)O)c3cc(S(=O)(=O)O)cc(S(=O)(=O)O)c23)cc1NC(=O)c1cccc(NC(=O)Nc2cccc(C(=O)Nc3cc(C(=O)Nc4ccc(S(=O)(=O)O)c5cc(S(=O)(=O)O)cc(S(=O)(=O)O)c45)ccc3C)c2)c1 [SURAMIN]

EC50 [14]: 8.14 µM
SMILES: COC(=O)c1ccc2ccccc2c1OCCCCCCCC(=O)Nc1ccccc1N
